Results from ChEMBL document CHEMBL4811300, “Design, synthesis, and biological evaluation of novel bifunctional thyrointegrin antagonists for neuroblastoma” (Bioorg Med Chem, 2021).

Columns and labels:
SK-N-FI [1] = assay: Antitumor activity against human SK-N-FI cells xenografted in Ncr nude mouse assessed as reduction of tumor weight at 3 mg/kg, sc dosed daily up to 20 days relative to control; assay type: functional; parameters: scale not given: the % may be the effect or the level left; settings: time day <=20
Method in brief: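 SK-N-F1 xenografts: 2 million cells per implant, 4 mice per group, with treatment starting once tumors reached 500 mm³. Dosing was 3 mg/kg s.c. once daily for 20 days (the methods say 21) against PBS vehicle control. Animals were sacrificed at study end, and tumors were excised and weighed.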

SK-N-FI [2] = assay: Antitumor activity against human SK-N-FI cells xenografted in Ncr nude mouse assessed as increase in necrotic cells in tumor at 3 mg/kg, sc dosed daily up to 20 days by H and E staining based light microscopic analysis relative to control; assay type: functional; settings: time day <=20
Method in brief: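 SK-N-F1 cells (2 million per implant) were grown in mice (4 per group) until tumors reached 500 mm³. Mice were then dosed at 3 mg/kg s.c. once daily for 20 days against PBS vehicle; the methods section states 21 days. Harvested tumors were fixed in 10% formalin for at least 48 h, paraffin-embedded, sectioned and H&E stained. Necrosis, fibrosis and debris area was scored microscopically at 4X, 10X and 40X.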

[3] = Drug uptake in human SK-N-F1 cells at 10 uM measured upto 60 mins by LC-MS/MS analysis; assay type: ADME, cell-based; settings: sk-n-fi, 1 h
Method in brief: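 SK-N-F1 cells (~1M) were exposed to compound at 10 uM per the figure legend; the methods text gives 1 µM. Incubation lasted 15, 30 and 60 min. Cells were washed with PBS, pelleted at 5,000g for 10 min, homogenized in acetonitrile and extracted. The residue was reconstituted in acetonitrile/water 80/20. Quantification was by LC-MS/MS (positive ESI MRM) against 1–1000 ng/mL standards.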

Row | Structure (SMILES) | Activity (SK-N-FI [1]) | Activity (SK-N-FI [2]) | Drug uptake [3]
1 | N=C(N)NCc1ccc(OCCOCCOCCOCCOCCOCCOCCOCCN2CCN(CCCOc3c(I)cc(Oc4c(I)cc(CC(=O)O)cc4I)cc3I)CC2)cc1 | 90% | 98% | –
2 | CC(C)(C)OC(=O)NCc1ccc(OCCOCCOCCOCCOCCOCCOCCn2cc(COc3c(I)cc(Oc4c(I)cc(CC(=O)O)cc4I)cc3I)nn2)cc1 | – | – | Active
3 | N=C(N)NCc1cccc(I)c1 [IOBENGUANE] | – | – | Active
